# Source: PubChem (Sanford-Burnham Center for Chemical Genomics)
# Only some compounds are listed: those with a hit (about 1.5% of all), similar ones and a draw of the others.
# APJ agonist = APJ receptor agonism; P35414; CHO-K1 APJ PathHunter beta-arrestin, luminescence; 0% DMSO wells, 100% apelin; activation, % at 20 µM; hit rate 0.11% among 330,000; AID 2520;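 active = activation more than six SD over the plate average, tested at 20 µM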
#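 Test system – PathHunter CHO-K1 APJ (AGTRL-1) beta-arrestin reporter cells · Input – 1000 cells/well · Compound – single test compound dose, 20 µM final, 1% DMSO · Times – compound stimulation 90 min at 25 °C, detection 60 min · Technique – beta-gal luminescence · Read-out basis – APJ–arrestin association signal · Control set – negative DMSO alone, positive Apelin-13 at 10 nM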
# CXCR6 inh = blocks human CXCR6 beta-arrestin recruitment | O00574 | CHO-K1 PathHunter CXCR6 beta-arrestin, luminescence | AID 602244 | inhibition, % at 20 µM | hit rate 0.36% among 360,000; in the data active = inhibition above about 34%, passing the limit was not always enough;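 also: antagonist mode with CXCL16 agonist at 10 nM final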
# Target sequence (O00574 whole entry, looked up): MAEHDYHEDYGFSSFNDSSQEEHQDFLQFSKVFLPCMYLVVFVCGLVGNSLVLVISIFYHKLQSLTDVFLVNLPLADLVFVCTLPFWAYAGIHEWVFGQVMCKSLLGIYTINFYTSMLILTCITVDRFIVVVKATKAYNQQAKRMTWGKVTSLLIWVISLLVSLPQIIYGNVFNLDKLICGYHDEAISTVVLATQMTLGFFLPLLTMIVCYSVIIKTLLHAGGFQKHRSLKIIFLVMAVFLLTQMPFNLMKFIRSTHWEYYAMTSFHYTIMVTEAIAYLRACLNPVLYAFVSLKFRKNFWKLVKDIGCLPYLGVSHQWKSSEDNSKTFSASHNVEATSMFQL
# CCR6 antag = antagonists of human CCR6 receptor; inhibition, % at 20 µM; CHO-K1 CCR6 PathHunter beta-arrestin, luminescence, CCL20-stimulated; hit rate 0.49% among 340,000; AID 493098; P51684;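 active = compounds whose inhibition of the agonist-driven luminescence signal at 20 µM reaches about 50%, limit read from the data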;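 also: cells stimulated with CCL20 at 14 nM final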
# EBI2 antag = EBI2 (human) antagonism. P32249. EBI2 beta-arrestin recruitment, luminescence, 7a,25-OHC stimulated. inhibition, % at 5 µM. hit rate 0.81% among 360,000; in the data active = inhibition above about 38%;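 also: enzyme fragment complementation signal reports receptor beta-arrestin coupling in cells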
# APJ antagonist = APJ receptor antagonism. P35414. CHO-K1 APJ beta-arrestin complementation, luminescence. inhibition, % at 20 µM. hit rate 0.32% among 330,000. AID 2521;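 active = inhibition above about 40% at 20 µM, limit read from the data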;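 also: cells challenged with 10 nM apelin-13 agonist together with compound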
# APJ ag conf = APJ receptor agonism confirmation | shares compounds with APJ agonist | hit rate 10% among 310 | CHO-K1 APJ PathHunter beta-arrestin, luminescence | activation, % at 20 µM;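 active = activation above 40%, taking the highest of four retests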
# Hits are given with their value; . = inactive; / = no result shown.
SMILES,APJ agonist,CXCR6 inh,CCR6 antag,EBI2 antag,APJ antagonist,APJ ag conf
COC(=O)CCCC1=CC2=CC(=O)C(C)(OC(=O)c3cccs3)C(=O)C2=CN1C1CCCCC1 (stereo not given),92,.,.,.,.,.
Cc1cccc(C(=O)OCc2cc(=O)oc3c(C)c(C)ccc23)c1O,24.1,.,.,.,.,.
COc1cc2nc(N3CCN(c4cc(C)ccc4C)CC3)nc(N)c2cc1OC,19.9,.,.,.,.,.
CCOC(=O)N1CCN(C(=O)c2ccc(OC)cc2)CC1,.,.,.,.,.,/
C#Cc1ccc(CN2CCC(C(=O)Nc3ccc(Oc4ccccc4)nc3)CC2)cc1,.,.,.,.,.,/
O=C(Nc1ccc(NC(=O)c2ccc([N+](=O)[O-])cc2[N+](=O)[O-])cc1)c1ccco1,11.1,.,.,.,.,.
CC(=O)NCCNc1nc2cc(-c3ccc4c(ccn4C)c3)sc2c(=O)n1C,/,.,/,.,/,/
Cc1nc2scc(-c3ccccc3)c2c(=O)n1N,.,.,.,.,.,/
Cc1cc(Br)ccc1OCC(=O)NNC(=O)CCc1ccccc1,.,.,.,.,.,/
CCOC(=O)CSc1nc2ccc(Nc3nc(N4CCOCC4)nc(N4CCOCC4)n3)cc2s1,19,.,.,.,.,.
Cn1c(N2CCOCC2)c(/C=N/OC(=O)c2ccc(F)cc2)c2ccccc21,16.7,.,.,.,.,.
COc1ccc(Nc2ccnc3ccccc23)cc1,.,.,.,.,.,/
C#CCOCCOCCOCCNc1nc(N2CCN(C(=O)CCCCCCCCCCNC(=O)[C@H]([C@@H](C)CC)n3cc(CCCCN=C(N)N)nn3)CC2)nc(N2CCN(C(=O)CCCCCCCCCCNC(=O)[C@H](CCCCN)n3cc(C)nn3)CC2)n1,83,/,.,/,40,.
CC1(C)OC(c2ccccc2)=C/C(=C/C=C2C(=O)c3ccccc3C2=O)O1,.,46,59,.,.,/
COc1cccc(Cn2c(C(C)n3c(C)nc4ccccc43)nc3ccccc32)c1 (stereo not given),/,/,/,.,/,/
COC(=O)[C@]1(Cc2ccccc2)N[C@H](CN(C)C(=O)Nc2ccc(OC)cc2)[C@@H]2C(=O)N(Cc3ccccc3)C(=O)[C@@H]21,12,.,.,.,.,.
O=C(Nc1ccccc1N1CCOCC1)c1ccc([N+](=O)[O-])s1,10,.,.,.,.,.
CCCCC1=CC2=CC(=O)C(C)(OC(=O)CC)C(=O)C2=CN1C1CCCCC1 (stereo not given),125,.,.,.,.,54
Clc1ccc(CN2CCc3c([nH]c4ccccc34)C2)cc1Cl,85,.,.,.,.,.
N=c1c(C(=O)NC2CCCCC2)cc2c(=O)n3ccccc3nc2n1CCc1ccccc1,20,.,.,.,.,.
Cc1cc(C)n2nc3nc(N4CCCCC4)nc(-c4ccco4)c3c2n1,73,.,.,.,.,41
CC(=O)c1c(C)[nH]c(C(=O)OCC(=O)Nc2cc(Cl)ccc2[N+](=O)[O-])c1C,17,.,.,.,.,.
Cc1ccc(/C=C/C(=O)N2CCN(S(=O)(=O)c3cccs3)CC2)o1,.,.,.,.,.,/
N#Cc1ccccc1OCC(=O)Nc1c(C(=O)C2CC2)oc2ccccc12,40,.,.,.,.,.
COc1ccc([N+](=O)[O-])cc1NC(=S)NC(C)=O,.,.,.,.,.,/
SMILES,APJ agonist,CXCR6 inh,CCR6 antag,EBI2 antag,APJ antagonist,APJ ag conf
CCOC(=O)C1CCCN(C(=O)c2oc3ccccc3c2C)CC1 (stereo not given),/,.,/,.,/,/
N=c1n(CC(=O)c2cccs2)c2ccccc2n1Cc1ccccc1,28.3,.,.,.,.,.
C=CCSc1nc(O)c(CC)c(=O)n1C(C)CC (stereo not given),76,.,.,.,.,49
O=C(c1ccc([N+](=O)[O-])o1)N1CCN(c2nc3c(Cl)cccc3s2)CC1,32.3,.,.,.,.,.
CCc1ccc2c(c1)NC(=O)C2(C)Cc1ccccc1 (stereo not given),/,.,/,.,/,/
CCCS(=O)(=O)NC(=O)C1(C)CCN(C(=O)c2cccs2)C1 (stereo not given),/,.,/,.,/,/
O=C1OCCC1=CN1CCCCC1,/,.,/,.,/,/
Fc1ccc2[nH]c3c(N4CCN(c5ccccc5)CC4)ncnc3c2c1,14.1,.,.,.,.,.
CCOc1ncccc1C(=O)Nc1cc(S(=O)(=O)N2CCCCC2)ccc1OC,25,.,.,.,.,.
CC(C)C[C@@H](C(=O)NC1CCN(Cc2ccccc2)CC1)N1C(=O)N2CCc3c([nH]c4ccccc34)[C@@]2(C)C1=O,23.6,.,.,.,.,.
CN(Cc1ccccc1)Cc1cc(=O)oc2ccc3ccccc3c12,/,.,/,.,/,/
Fc1cccc(Cc2c(-c3ccc(Cl)cc3)nc3ccc(Br)cn23)c1,/,.,/,.,/,/
Cn1c2ccccc2c2cc([N+](=O)[O-])ccc21,.,.,.,.,.,/
CCc1nc2ccc(C(=O)N(C)CCN(C)C)cn2c1N(CC)C(=O)NCCc1ccccc1,/,.,/,.,/,/
CC(=O)N1CCC(C(=O)c2ccc(Cl)cc2)CC1,.,.,.,.,.,/
COc1ccc2[nH]c3c(=O)n(/N=C/[C@H]4C(C)C=C(C)CC4C)c(=O)[nH]c3c2c1 (stereo not given in full),24,.,.,.,.,.
COc1ncnc2c1ncn2CCCNCc1ccccc1,/,.,/,.,/,/
Cc1ncc(N=Nc2ccccc2Cl)c(-c2ccccc2)n1,.,.,.,.,.,/
C[C@@H](C(=O)NC1CCN(Cc2ccccc2)CC1)N1C(=O)N2CCc3c([nH]c4ccccc34)[C@@]2(C)C1=O,.,.,.,.,.,/
O=C(CSc1n[nH]c(=O)n1C1CC1)Nc1cc(Cl)ccc1Oc1ccccc1,12,.,.,.,.,.
COc1ccc([C@H]2CC(=O)C=C(c3cc(C(F)(F)F)cc(C(F)(F)F)c3)C2)cc1,.,.,.,.,.,/
CC(C)(C)c1ccc(C(=O)NCCC(=O)NCc2ccc(F)cc2)cc1,/,.,/,.,/,/
CCCCc1ccc(NC(=O)COc2ccc(C(=O)Nc3ccccc3OCC)cc2)cc1,36,.,.,.,.,.
CCN(CC)CCNC(=O)c1cc(-c2cccnc2)nc2ccc(S(=O)(=O)N3CCC(C)CC3)cc12,52.3,.,.,.,.,.
